30 compounds from ChEMBL document CHEMBL1133173, “Isoxazolines as potent antagonists of the integrin alpha(v)beta(3)” (J Med Chem, 2000) can be followed below.

SMILES strings stand for the structures.

Sequence of Integrin alpha-V/beta-3 (P05106 27-788 limits assumed): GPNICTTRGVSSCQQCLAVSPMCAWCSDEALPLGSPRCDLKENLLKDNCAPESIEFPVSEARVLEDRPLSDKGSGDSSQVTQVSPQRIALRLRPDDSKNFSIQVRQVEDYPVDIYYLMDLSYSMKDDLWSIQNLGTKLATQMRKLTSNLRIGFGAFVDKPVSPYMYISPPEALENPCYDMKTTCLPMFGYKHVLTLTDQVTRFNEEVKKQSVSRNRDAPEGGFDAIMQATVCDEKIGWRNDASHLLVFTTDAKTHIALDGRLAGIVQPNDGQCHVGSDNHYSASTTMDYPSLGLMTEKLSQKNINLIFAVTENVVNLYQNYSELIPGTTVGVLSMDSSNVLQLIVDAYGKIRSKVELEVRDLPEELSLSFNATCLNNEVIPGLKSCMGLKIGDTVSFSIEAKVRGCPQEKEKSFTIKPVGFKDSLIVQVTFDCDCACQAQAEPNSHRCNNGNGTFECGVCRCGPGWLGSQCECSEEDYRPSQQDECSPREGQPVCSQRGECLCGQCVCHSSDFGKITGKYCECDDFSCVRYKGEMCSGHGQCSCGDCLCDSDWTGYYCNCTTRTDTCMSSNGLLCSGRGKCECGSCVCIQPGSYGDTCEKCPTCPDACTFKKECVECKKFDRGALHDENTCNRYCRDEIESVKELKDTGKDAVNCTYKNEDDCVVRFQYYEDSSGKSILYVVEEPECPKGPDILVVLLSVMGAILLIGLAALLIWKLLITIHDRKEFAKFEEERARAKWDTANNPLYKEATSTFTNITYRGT
Sequence of Integrin alpha-V/beta-3 (P06756 31-889 limits assumed): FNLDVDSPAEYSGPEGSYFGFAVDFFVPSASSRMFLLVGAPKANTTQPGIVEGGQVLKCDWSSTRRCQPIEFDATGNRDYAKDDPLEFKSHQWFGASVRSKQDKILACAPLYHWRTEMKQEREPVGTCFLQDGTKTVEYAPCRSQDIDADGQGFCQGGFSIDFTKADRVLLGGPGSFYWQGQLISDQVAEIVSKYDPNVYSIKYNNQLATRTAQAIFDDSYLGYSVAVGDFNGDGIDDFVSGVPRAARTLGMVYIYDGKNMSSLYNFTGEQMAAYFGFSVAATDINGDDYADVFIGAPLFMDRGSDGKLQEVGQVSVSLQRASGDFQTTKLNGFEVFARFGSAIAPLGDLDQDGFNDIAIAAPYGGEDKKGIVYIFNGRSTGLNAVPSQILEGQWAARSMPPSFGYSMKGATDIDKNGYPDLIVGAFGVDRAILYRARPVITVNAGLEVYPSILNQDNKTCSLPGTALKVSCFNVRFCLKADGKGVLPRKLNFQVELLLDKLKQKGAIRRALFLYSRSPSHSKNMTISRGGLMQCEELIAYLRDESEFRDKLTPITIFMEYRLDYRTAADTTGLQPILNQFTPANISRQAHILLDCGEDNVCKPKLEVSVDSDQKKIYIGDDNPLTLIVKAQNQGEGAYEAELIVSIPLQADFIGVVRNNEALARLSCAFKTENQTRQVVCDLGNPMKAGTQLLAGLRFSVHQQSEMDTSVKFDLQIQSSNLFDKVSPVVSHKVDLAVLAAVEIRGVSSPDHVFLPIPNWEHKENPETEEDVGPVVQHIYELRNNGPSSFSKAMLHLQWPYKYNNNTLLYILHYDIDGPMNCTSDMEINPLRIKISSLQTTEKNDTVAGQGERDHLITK
Sequence of Integrin alpha-V/beta-3 (P06756 891-1048 limits assumed): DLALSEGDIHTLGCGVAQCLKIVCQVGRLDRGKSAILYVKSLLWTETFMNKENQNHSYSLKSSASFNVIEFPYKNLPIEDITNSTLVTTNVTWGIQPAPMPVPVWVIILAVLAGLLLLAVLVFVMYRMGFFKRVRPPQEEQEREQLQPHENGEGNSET

This experiment concerns the target Integrin alpha-V/beta-3 (Homo sapiens, UniProt P05106+P06756). Description: Inhibition of vitronectin receptor (alpha V beta 3), expressed on human 293 cells, binding to immobilized fibrinogen. It is filed as cell-based, HEK293. An outline of the steps: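 Human 293 cells stably transfected with human β3 plus a lacZ reporter (293β3z clone). Cells at 10⁶ viable cells/mL in MCDB131/20 mM HEPES pH 7.0 with 0.2% DMSO are preincubated with compound for 15 min at 37 °C. They are then added at 10⁵ cells/well to glycine-purified human fibrinogen-coated, BSA-blocked wells for 1 h at 37 °C, 5% CO₂. Adherent cells are lysed and β-galactosidase is read by chemiluminescence against a purified enzyme standard curve. Nonspecific binding is defined with 1 μM of a reference antagonist.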
For `N[C@@H](CNC(=O)C1=NOC(CCCCNc2ncc[nH]2)C1)C(=O)O` (stereo not given in full), the IC50 is above 1000 nM.

In turn, `Cc1cc(C)c(S(=O)(=O)N[C@@H](CNC(=O)C2=NOC(CCNc3ncc[nH]3)C2)C(=O)O)c(C)c1` (stereo not given in full) yielded a half-inhibitory concentration (IC50) of 106 nM. With `O=C(NC[C@H](NS(=O)(=O)c1ccccc1)C(=O)O)C1=NOC(CCCCNc2ccccn2)C1` (stereo not given in full), the IC50 turned out to be 81 nM. The IC50 values of the last two compounds are within 1.5-fold of each other. On to `Cc1cc(C)c(S(=O)(=O)N[C@@H](CNC(=O)C2=NOC(CCCc3cccc(N)n3)C2)C(=O)O)c(C)c1` (stereo not given in full), for which the concentration for half-maximal inhibition (IC50) was found to be 26 nM. This IC50 is about 3.1-fold lower than that of the compound before.

The compound `Cc1cccc(Cl)c1S(=O)(=O)N[C@@H](CNC(=O)C1=NOC(CCCCNc2ncc[nH]2)C1)C(=O)O` (stereo not given in full) displayed a half-inhibitory concentration (IC50) of 7.1 nM.

As to `Cc1cc(C)c(S(=O)(=O)N[C@@H](CNC(=O)C2=NOC(CCNC(=O)Nc3ncc[nH]3)C2)C(=O)O)c(C)c1` (stereo not given in full), the IC50 amounted to 34 nM. Take `Cc1cc(C)c(S(=O)(=O)N[C@@H](CNC(=O)C2=NOC(CCCCNc3ccccn3)C2)C(=O)O)c(C)c1` (stereo not given in full): the IC50 was 54 nM. This IC50 lies about 1.6-fold higher than the previous one.

In turn, `CN([C@@H](CNC(=O)C1=NOC(CCCCNc2ccccn2)C1)C(=O)O)S(=O)(=O)c1ccc(-c2ccccc2)cc1` (stereo not given in full) registered a half-maximal inhibitory concentration (IC50) of 130 nM. For `O=C(NC[C@H](NS(=O)(=O)c1ccc(-c2ccccc2)cc1)C(=O)O)C1=NOC(CCCCNc2ncc[nH]2)C1` (stereo not given in full), the IC50 stood at 240 nM.

For the compound `Cc1cc(C)c(S(=O)(=O)N[C@@H](CNC(=O)C2=NOC(CCCCNS(N)(=O)=O)C2)C(=O)O)c(C)c1` (stereo not given in full), the IC50 is above 1000 nM. For the compound `Cc1cc(C)c(S(=O)(=O)N[C@@H](CNC(=O)C2=NOC(CCCCNc3nccc4ccccc34)C2)C(=O)O)c(C)c1` (stereo not given in full), the IC50 was above 1000 nM. For the compound `Cc1cc(C)c(S(=O)(=O)N[C@@H](CNC(=O)C2=NOC(CCCCNc3ncc[nH]3)C2)C(=O)O)c(C)c1` (stereo not given in full), the IC50 was 15 nM.

`Cc1cc(C)c(S(=O)(=O)N[C@@H](CNC(=O)C2=NOC(CCCCNC(N)=O)C2)C(=O)O)c(C)c1` (stereo not given in full) came in with an IC50 above 1000 nM. The figure for `Cc1cc(-c2ccccc2)cc(C)c1S(=O)(=O)N[C@@H](CNC(=O)C1=NOC(CCCCNc2ccccn2)C1)C(=O)O` (stereo not given in full) is 44 nM. `N=C(N)c1ccc(C2=NO[C@@H](CC(=O)NCCC(=O)O)C2)cc1` registered an IC50 above 100000 nM. Turning to `Cc1cc(-c2ccccc2)cc(C)c1S(=O)(=O)N[C@@H](CNC(=O)C1=NOC(CCCCNc2ncc[nH]2)C1)C(=O)O` (stereo not given in full), the IC50 was found to be 8.8 nM. In other words, the single-digit nanomolar range. Take `O=C(NC[C@H](NS(=O)(=O)c1c(Cl)cccc1Cl)C(=O)O)C1=NOC(CCCCNc2ncc[nH]2)C1` (stereo not given in full): the half-inhibitory concentration (IC50) is 18 nM. Regarding `Cc1cc(C)c(S(=O)(=O)N[C@@H](CNC(=O)C2=NOC(CCCC(=O)Nc3ncc[nH]3)C2)C(=O)O)c(C)c1` (stereo not given in full), the concentration for half-maximal inhibition (IC50) was 31 nM. This IC50 is about 1.7-fold higher than that of the compound before. In turn, `Cc1noc(C)c1S(=O)(=O)N[C@@H](CNC(=O)C1=NOC(CCCCNc2ncc[nH]2)C1)C(=O)O` (stereo not given in full) gave a 50% inhibitory concentration (IC50) of 73 nM. Against the preceding compound, the IC50 is about 2.4-fold higher. In turn, `Cc1cc(C)c(S(=O)(=O)N[C@H](CNC(=O)C2=NOC(CCCCNc3ncc[nH]3)C2)C(=O)O)c(C)c1` (stereo not given in full) showed an IC50 of 2800 nM. Against the preceding compound, the IC50 is about 38-fold higher. The figure for `Cc1cc(C)c(S(=O)(=O)N[C@@H](CNC(=O)C2=NOC(CCCCN=C(N)N)C2)C(=O)O)c(C)c1` (stereo not given in full) is 169 nM; for `O=C(NC[C@H](NS(=O)(=O)c1c(Cl)cc(-c2ccccc2)cc1Cl)C(=O)O)C1=NOC(CCCCNc2ncc[nH]2)C1` (stereo not given in full) it is 4.6 nM; for `O=C(NC[C@H](NS(=O)(=O)c1cccc2ccccc12)C(=O)O)C1=NOC(CCCCNc2ncc[nH]2)C1` (stereo not given in full) it is 51 nM. Compound `Cc1cc(C)c(S(=O)(=O)N[C@@H](CNC(=O)C2=NOC(CCCc3c[nH]c(N)n3)C2)C(=O)O)c(C)c1` (stereo not given in full) showed an IC50 of 46 nM. The compound `O=C(NC[C@H](NS(=O)(=O)c1cccc2ccccc12)C(=O)O)C1=NOC(CCCCNc2ccccn2)C1` (stereo not given in full) yielded a concentration for half-maximal inhibition (IC50) of 160 nM. `Cc1cc(C)c(S(=O)(=O)N[C@@H](CNC(=O)C2=NOC(CCCCNc3cc4ccccc4cn3)C2)C(=O)O)c(C)c1` (stereo not given in full) displayed a half-maximal inhibitory concentration (IC50) above 1000 nM. The compound `Cc1cc(C)c(S(=O)(=O)N[C@@H](CNC(=O)C2=NOC(CCCCNC3=NCCN3)C2)C(=O)O)c(C)c1` (stereo not given in full) showed a concentration for half-maximal inhibition (IC50) of 62 nM.

Turning to `CC(C)c1ccc(S(=O)(=O)N[C@@H](CNC(=O)C2=NOC(CCCCNc3ccccn3)C2)C(=O)O)cc1` (stereo not given in full), the half-inhibitory concentration (IC50) turned out to be 170 nM.

The compound `O=C(NC[C@H](NS(=O)(=O)c1ccccc1)C(=O)O)C1=NOC(CCCCNc2ncc[nH]2)C1` (stereo in doubt; 3cc) had an IC50 of 10.6 nM. The compound `O=C(NC[C@H](NS(=O)(=O)c1ccccc1)C(=O)O)C1=NOC(CCCCNc2ncc[nH]2)C1` (stereo in doubt; 3q) had an IC50 of 66 nM.

Broadly, the IC50 is the point on the concentration scale where inhibition reaches its midpoint.
